Measured values taken from PubChem BioAssay AID488891 (Broad Institute, 2010).
Active and inactive are the calls of the source.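 Rule for the calls: active = compounds raising caspase signal with a fitted AC50 no higher than the top valid dose tested; inconclusive = flat fit at partial mid-level activity, or unreliable fit; inactive = the rest.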

Tested on: MEF Flag-A1-IRES-BIM, caspase-Glo luminescence, 3 h
Experiment: caspase activation in A1/BIM-primed MEFs, dose response, A1 inhibitor project, cell-based, alternate A1 construct, Caspase-Glo luminescence, dry powder (AID 488891)
Details: not given
Method in brief: (§1)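 Assay system: mouse embryonic fibroblasts primed with Flag-A1-IRES-BIM construct; Amount: 2500 cells/well; Doses: compound dose-response series, pin-transferred on day 2; Timing: 3 h compound exposure at 37 °C, then 1 h CaspaseGlo; Technique: luminescence with CaspaseGlo reagent; Measure: caspase activation.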

Row | SMILES | AC50
1 | CCc1cc2c(=O)c(-c3cnn(-c4ccccc4)c3)c(C)oc2cc1OCC(=O)Nc1cccc(C)c1 | 5.29 µM
2 | CC(=O)N[C@H]1[C@H](O[C@H]2CC[C@@]3(C)C(CC[C@]4(C)C3CC=C3[C@@H]5CC(C)(C)CC[C@]5(C(=O)OC5OCC(O)C(O)C5O)C(O)C[C@]34C)C2(C)C)O[C@H](COC2OCC(O)C(OC3OCC(O)C(O)C3O)C2O)[C@@H](O[C@@H]2O[C@@H](C)[C@H](O)[C@@H](O)[C@H]2O[C@@H]2O[C@@H](C)[C@H](O)[C@@H](O)[C@H]2O)[C@@H]1O (stereo not given in full) | 7.88 µM
3 | O=C(CCl)N=c1sccn1Cc1ccccc1Cl | 1.28 µM
4 | CCOC(=O)CSC1=N/C(=C/c2ccc(-n3cncn3)cc2)C(=O)N1C(C)=O | 11.1 µM
5 | CCSc1nnc(NC(=O)c2nc(S(=O)(=O)Cc3ccc(F)cc3)ncc2Cl)s1 | 13.1 µM
6 | CC(C)(C)n1nc(-c2ccc(Cl)cc2)c2c(N)ncnc21 | > 150 µM (inactive)
7 | Cc1c(CCOC(=O)c2ccc(N3CCOCC3)c([N+](=O)[O-])c2)sc[n+]1CC#N | 14.2 µM
8 | Nc1nc(F)nc2c1ncn2[C@@H]1O[C@H](CO)[C@@H](O)[C@H]1O | 1.5 µM
9 | C=C1[C@@H](C)[C@H]2[C@H](Cc3ccccc3)NC(=O)[C@]23OC(=O)/C=C\[C@H](O)CCC[C@@H](C)C/C=C/[C@H]3[C@@H]1O | 6.46 µM
10 | C/C1=C/C(=O)O[C@@H]2C[C@@H](CC[C@H](C)/C=C\CC1)O[C@@](O)(C1CSC(=O)N1)C2 (stereo not given in full) | 0.607 µM
11 | Cc1cccc(NC(=O)/C(C#N)=C/c2cn(CC(=O)NCc3ccco3)c3ccccc23)c1 | 3.76 µM
12 | O=C(Oc1cccc(/C=N/Nc2nc(Nc3ccccc3)nc(N3CCOCC3)n2)c1)c1ccco1 | 8.01 µM
13 | COc1cccc(C(=O)C(C#N)=C(SC)SC)c1 | 1.64 µM
14 | Cc1c(C=O)c(C=O)c(C)n1Cc1ccccc1 | 12.9 µM
15 | Cn1c(=NC(=O)CCl)sc2ccccc21 | 3.46 µM
16 | Cc1cc(C(=O)CCl)c(C)n1CCc1ccc(Cl)cc1 | 9 µM
17 | Cc1ccc(Sc2c([N+](=O)[O-])c(=O)n(C)c3ccccc23)cc1 | 13.4 µM
18 | COc1ccc(N(C(=O)CCl)C(C(=O)NCCc2ccccc2)c2cccs2)cc1Cl (stereo not given) | 9.36 µM
19 | Cc1cccc(CS(=O)(=O)c2ncc(Cl)c(C(=O)Nc3nnc(C(C)C)s3)n2)c1 | 12 µM
20 | Cc1ccc(CS(=O)(=O)c2ncc(Cl)c(C(=O)Nc3nnc(C(C)C)s3)n2)cc1 | 5.49 µM
21 | COc1cc(CN2CCN(c3cc(C)ccc3C)CC2)ccc1O | 7.24 µM
22 | CCc1nnc(NC(=O)c2nc(S(=O)(=O)Cc3ccccc3)ncc2Cl)s1 | 11.6 µM

Tested on: not listed separately
Experiment: as above
Details: MEF Flag-A1-IRES-BIM, caspase-Glo luminescence, 3 h; at 150 µM (top of the series)
Method in brief: as §1

Row | SMILES | caspase activation
23 | CC(=O)OC(C)(C)/C=C/C(=O)[C@](C)(O)C1[C@H](O)C[C@@]2(C)C3CC=C4C(C[C@H](O)C(=O)C4(C)C)[C@]3(C)C(=O)C[C@]12C (stereo not given in full) | 3.76% (inactive)
24 | C=C1[C@@H](C)[C@H]2[C@H](Cc3ccccc3)NC(=O)[C@]23[C@H](OC(C)=O)/C=C/[C@](C)(O)C(=O)[C@@H](C)C/C=C/[C@H]3[C@@H]1O | 1.11% (inactive)
25 | COc1cc(/C=C(/C#N)c2nc3ccccc3[nH]2)ccc1OCC(=O)Nc1ccccc1C(C)C | 0.299% (inactive)
